Test results reported in ChEMBL document CHEMBL1130118, “A novel radioiodination reagent for protein radiopharmaceuticals with L-lysine as a plasma-stable metabolizable linkage to liberate m-iodohippuric acid after lysosomal proteolysis” (J Med Chem, 1997).

Legend:
Assay type in all cases: ADME, organism-based
Mus musculus [1] = test: The biodistribution time for compound radioactivity after concomitant administration of [131 I ]L-HML-NGA and compound in mice. It is expressed as percent injected dose per neck after 15 minutes; settings: in vivo, 0.25 h
Summary of the method: (§1)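 Six-week-old male ddY mice received an intravenous injection of a 1:1 mix of the 131I- and 125I-labelled galactosyl-neoglycoalbumin conjugates, each diluted to 90 µg/mL protein in 0.1 M PBS pH 6.0, at 9 µg radioiodinated NGA per mouse. Groups of five were killed at 5, 15 and 30 min, 1 and 3 h. Organs were excised, weighed and well-counted, giving %ID/organ (blood %ID/g) as mean (SD).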

Mus musculus [2] = test: The biodistribution time for compound radioactivity after concomitant administration of [131 I ]L-HML-NGA and compound in mice. It is expressed as percent injected dose per neck after 3 hours; settings: in vivo; summary of the method: as §1
Mus musculus [3] = test: The biodistribution time for compound radioactivity after concomitant administration of [131 I ]L-HML-NGA and compound in mice. It is expressed as percent injected dose per neck after 5 minutes; settings: in vivo; summary of the method: as §1
Mus musculus [4] = test: The biodistribution time for compound radioactivity after concomitant administration of [131 I ]L-HML-NGA and compound in mice. It is expressed as percent injected dose per neck after 30 minutes; settings: in vivo, 0.5 h; summary of the method: as §1
Mus musculus [5] = test: The biodistribution time for compound radioactivity after concomitant administration of [131 I ]L-HML-NGA and compound in mice. It is expressed as percent injected dose per stomach after 15 minutes; settings: in vivo, 0.25 h; summary of the method: as §1
Mus musculus [6] = test: The biodistribution time for compound radioactivity after concomitant administration of [131 I ]L-HML-NGA and compound in mice. It is expressed as percent injected dose per stomach after 3 hours; settings: in vivo; summary of the method: as §1
Mus musculus [7] = test: The biodistribution time for compound radioactivity after concomitant administration of [131 I ]L-HML-NGA and compound in mice. It is expressed as percent injected dose per stomach after 30 minutes; settings: in vivo, 0.5 h; summary of the method: as §1
Mus musculus [8] = test: The biodistribution time for compound radioactivity after concomitant administration of [131 I ]L-HML-NGA and compound in mice. It is expressed as percent injected dose per stomach after 5 minutes; settings: in vivo; summary of the method: as §1
Mus musculus [9] = test: The biodistribution time for compound radioactivity after concomitant administration of [[131 I ]L-HML-NGA and compound in mice. It is expressed as percent injected dose per kidney after 1 hour; settings: in vivo; summary of the method: as §1
Mus musculus [10] = test: The biodistribution time for compound radioactivity after concomitant administration of [[131 I ]L-HML-NGA and compound in mice. It is expressed as percent injected dose per kidney after 15 minutes; settings: in vivo, 0.25 h; summary of the method: as §1
Mus musculus [11] = test: The biodistribution time for compound radioactivity after concomitant administration of [[131 I ]L-HML-NGA and compound in mice. It is expressed as percent injected dose per kidney after 3 hours; settings: in vivo; summary of the method: as §1
Mus musculus [12] = test: The biodistribution time for compound radioactivity after concomitant administration of [131 I ]L-HML-NGA and [compound in mice. It is expressed as percent injected dose per stomach after 1 hour; settings: in vivo; summary of the method: as §1
Mus musculus [13] = test: The biodistribution time for compound radioactivity after concomitant administration of [131 I ]L-HML-NGA and compound in mice. It is expressed as percent injected dose per gram of blood tissue after 1 hour; settings: in vivo; summary of the method: as §1
Mus musculus [14] = test: The biodistribution time for compound radioactivity after concomitant administration of [131 I ]L-HML-NGA and compound in mice. It is expressed as percent injected dose per gram of blood tissue after 15 minutes; settings: in vivo, 0.25 h; summary of the method: as §1
Mus musculus [15] = test: The biodistribution time for compound radioactivity after concomitant administration of [131 I ]L-HML-NGA and compound in mice. It is expressed as percent injected dose per gram of blood tissue after 3 hours; settings: in vivo; summary of the method: as §1
Mus musculus [16] = test: The biodistribution time for compound radioactivity after concomitant administration of [131 I ]L-HML-NGA and compound in mice. It is expressed as percent injected dose per gram of blood tissue after 30 minutes; settings: in vivo, 0.5 h; summary of the method: as §1
Mus musculus [17] = test: The biodistribution time for compound radioactivity after concomitant administration of [131 I ]L-HML-NGA and compound in mice. It is expressed as percent injected dose per gram of blood tissue after 5 minutes; settings: in vivo; summary of the method: as §1
Mus musculus [18] = test: The biodistribution time for compound radioactivity after concomitant administration of [131 I ]L-HML-NGA and compound in mice. It is expressed as percent injected dose per intestine after 15 minutes; settings: in vivo, 0.25 h; summary of the method: as §1
Mus musculus [19] = test: The biodistribution time for compound radioactivity after concomitant administration of [131 I ]L-HML-NGA and compound in mice. It is expressed as percent injected dose per liver after 30 minutes; settings: in vivo, 0.5 h; summary of the method: as §1
Mus musculus [20] = test: The biodistribution time for compound radioactivity after concomitant administration of [131 I ]L-HML-NGA and compound in mice. It is expressed as percent injected dose per liver after 5 minutes; settings: in vivo; summary of the method: as §1
Mus musculus [21] = test: The biodistribution time for compound radioactivity after concomitant administration of [131 I ]L-HML-NGA and compound in mice. It is expressed as percent injected dose per neck after 1 hour; settings: in vivo; summary of the method: as §1
Mus musculus [22] = test: The biodistribution time for compound radioactivity after concomitant administration of [[131 I ]L-HML-NGA and compound in mice. It is expressed as percent injected dose per kidney after 5 minutes; settings: in vivo; summary of the method: as §1
Homo sapiens [23] = organism: Homo sapiens; test: The percent protein-bound radioactivity in NGAfractions following incubation of radioiodinated compound in human serum after 1 hour
Summary of the method: (§2)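 Conjugates were diluted to 0.5 mg/mL in 0.1 M PBS pH 6.0, and 20 µL was added to 230 µL of freshly prepared human serum. Samples were incubated at 37 °C and taken at 1, 3, 6 or 24 h. Protein-bound fraction (Rf 0) was separated from small metabolites (Rf 0.6-0.9) by paper chromatography in methanol-water 4:1. Protein-bound radioactivity was divided by the initial radiochemical purity. Values are mean (SD).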

Homo sapiens [24] = organism: Homo sapiens; test: The percent protein-bound radioactivity in NGAfractions following incubation of radioiodinated compound in human serum after 24 hours; summary of the method: as §2
Homo sapiens [25] = organism: Homo sapiens; test: The percent protein-bound radioactivity in NGAfractions following incubation of radioiodinated compound in human serum after 3 hours; summary of the method: as §2
Homo sapiens [26] = organism: Homo sapiens; test: The percent protein-bound radioactivity in NGAfractions following incubation of radioiodinated compound in human serum after 6 hours; settings: in vitro; summary of the method: as §2
Mus musculus [27] = test: The biodistribution time for compound radioactivity after concomitant administration of [131 I ]L-HML-NGA and compound in mice. It is expressed as percent injected dose per intestine after 3 hours; settings: in vivo; summary of the method: as §1
Mus musculus [28] = test: The biodistribution time for compound radioactivity after concomitant administration of [131 I ]L-HML-NGA and compound in mice. It is expressed as percent injected dose per intestine after 30 minutes; settings: in vivo, 0.5 h; summary of the method: as §1
Mus musculus [29] = test: The biodistribution time for compound radioactivity after concomitant administration of [131 I ]L-HML-NGA and compound in mice. It is expressed as percent injected dose per intestine after 5 minutes; settings: in vivo; summary of the method: as §1
Mus musculus [30] = test: The biodistribution time for compound radioactivity after concomitant administration of [131 I ]L-HML-NGA and compound in mice. It is expressed as percent injected dose per intestine after 1 hour; settings: in vivo; summary of the method: as §1
Mus musculus [31] = test: The biodistribution time for compound radioactivity after concomitant administration of [131 I ]L-HML-NGA and compound in mice. It is expressed as percent injected dose per liver after 1 hour; settings: in vivo; summary of the method: as §1
Mus musculus [32] = test: The biodistribution time for compound radioactivity after concomitant administration of [131 I ]L-HML-NGA and compound in mice. It is expressed as percent injected dose per liver after 3 hours; settings: in vivo; summary of the method: as §1
[33] = Cumulative radioactivity exerted by compound in the feces at 24 hour postinjection of [131 I ]L-HML-NGA and compound.; settings: in vivo
Summary of the method: (§3)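 Mice received one i.v. co-injection of the dual-isotope NGA mixture, 9 µg of each radioiodinated protein, and were housed in metabolic cages for 24 h. Cumulative urine and feces were collected and counted. Values are % injected dose, mean (SD) of five animals, with a Student's paired t-test between the two co-administered conjugates.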

[34] = Cumulative radioactivity exerted by compound in the urine at 24 hour postinjection of [131 I ]L-HML-NGA and compound; settings: in vivo; summary of the method: as §3
Mus musculus [35] = test: The biodistribution time for compound radioactivity after concomitant administration of [[131 I ]L-HML-NGA and compound in mice. It is expressed as percent injected dose per kidney after 30 minutes; settings: in vivo, 0.5 h; summary of the method: as §1
Mus musculus [36] = test: The biodistribution time for compound radioactivity after concomitant administration of [131 I ]L-HML-NGA and compound in mice. It is expressed as percent injected dose per liver after 15 minutes; settings: in vivo, 0.25 h; summary of the method: as §1
Mus musculus [37] = test: The biodistribution time for compound radioactivity after concomitant administration of [131 I ]L-HML-NGA and compound in mice. It is expressed as percent injected dose per neck. Values are mean(SD) of five animals for each experiment after 3 hours; settings: in vivo; summary of the method: as §1

Structure (SMILES)	Radioactivity (Mus musculus [1]) [%]	Radioactivity (Mus musculus [3]) [%]	Radioactivity (Mus musculus [4]) [%]	Radioactivity (Mus musculus [5]) [%]	Radioactivity (Mus musculus [6]) [%]	Radioactivity (Mus musculus [7]) [%]	Radioactivity (Mus musculus [8]) [%]	Radioactivity (Mus musculus [9]) [%]	Radioactivity (Mus musculus [10]) [%]	Radioactivity (Mus musculus [11]) [%]	Radioactivity (Mus musculus [12]) [%]	Radioactivity (Mus musculus [13]) [%]	Radioactivity (Mus musculus [14]) [%]	Radioactivity (Mus musculus [15]) [%]	Radioactivity (Mus musculus [16]) [%]	Radioactivity (Mus musculus [17]) [%]	Radioactivity (Mus musculus [18]) [%]	Radioactivity (Mus musculus [19]) [%]	Radioactivity (Mus musculus [20]) [%]	Radioactivity (Mus musculus [21]) [%]	other results
N[C@@H](CS)C(=O)SC1CC(=O)N(CCCCCNC(=O)CNC(=O)c2cccc([125I])c2)C1=O (some centres undefined)	0.06	0.06	0.07	0.46	1.48	0.54	0.24	0.77	1.62	0.38	0.61	0.32	0.68	0.23	0.64	0.76	7.17	34.19	93.75	0.04	Radioactivity (Mus musculus [2]): 0.04%; Radioactivity (Mus musculus [22]): 0.8%; Radioactivity (Homo sapiens [23]): 100.07%; Radioactivity (Homo sapiens [24]): 97.26%; Radioactivity (Homo sapiens [25]): 99.12%; Radioactivity (Homo sapiens [26]): 98.56%; Radioactivity (Mus musculus [27]): 59.36%; Radioactivity (Mus musculus [28]): 33.84%; Radioactivity (Mus musculus [29]): 0.71%; Radioactivity (Mus musculus [30]): 55.62%; Radioactivity (Mus musculus [31]): 10.12%; Radioactivity (Mus musculus [32]): 5.72%; Radioactivity [33]: 58.83%; Radioactivity [34]: 25.5%; Radioactivity (Mus musculus [35]): 1.72%; Radioactivity (Mus musculus [36]): 77.12%
N=C(CCCSC1CC(=O)N(CCCC[C@H](NC(=O)CNC(=O)c2cccc([125I])c2)C(=O)O)C1=O)NC(=O)[C@@H](N)CCCCN (some centres undefined)	0.25	0.11	0.19	0.5	0.35	0.36	0.24	1.04	4.38	0.22	0.42	0.73	2.76	0.41	1.7	1.17	2.26	18.1	93.67	0.07	Radioactivity (Mus musculus [37]): 0.03%; Radioactivity (Mus musculus [22]): 0.33%; Radioactivity (Homo sapiens [23]): 99.88%; Radioactivity (Homo sapiens [24]): 97.85%; Radioactivity (Homo sapiens [25]): 99.4%; Radioactivity (Homo sapiens [26]): 99.5%; Radioactivity (Mus musculus [27]): 4.96%; Radioactivity (Mus musculus [28]): 4.79%; Radioactivity (Mus musculus [29]): 0.43%; Radioactivity (Mus musculus [30]): 5.17%; Radioactivity (Mus musculus [31]): 5.92%; Radioactivity (Mus musculus [32]): 3%; Radioactivity [33]: 4.03%; Radioactivity [34]: 78.26%; Radioactivity (Mus musculus [35]): 4.64%; Radioactivity (Mus musculus [36]): 55.86%
N[C@@H](CS)C(=O)SC1CC(=O)N(CCCC[C@@H](NC(=O)CNC(=O)c2cccc([125I])c2)C(=O)O)C1=O (some centres undefined)	0.2	0.15	0.18	0.65	1.09	2	0.24	0.72	2.97	0.34	1.4	0.54	1.78	0.34	1.11	1.15	5.11	27.49	93.14	0.11	Radioactivity (Mus musculus [2]): 0.04%; Radioactivity (Mus musculus [22]): 1.26%; Radioactivity (Mus musculus [27]): 40.82%; Radioactivity (Mus musculus [28]): 21.6%; Radioactivity (Mus musculus [29]): 1.14%; Radioactivity (Mus musculus [30]): 34.28%; Radioactivity (Mus musculus [31]): 12.6%; Radioactivity (Mus musculus [32]): 3.62%; Radioactivity [33]: 40.97%; Radioactivity [34]: 39.1%; Radioactivity (Mus musculus [35]): 1.73%; Radioactivity (Mus musculus [36]): 66.9%
